Compounds with a hit are over-represented: about 2.2% of the library has one in this group of screens.
E-sel inducer: E-selectin induction on HUVECs | P16581 | AID 686992 | HUVEC E-selectin immunofluorescence imaging; normalized: neutral wells 0, TNF-alpha wells 100 | activation, % at 7.58 µM | actives 0.37% (n = 260,000);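 active means mean E-selectin-positive cell signal at least 10% of the positive control, reached in at least 60% of replicates, without over 20% cell loss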
Target sequence (P16581 whole entry, looked up): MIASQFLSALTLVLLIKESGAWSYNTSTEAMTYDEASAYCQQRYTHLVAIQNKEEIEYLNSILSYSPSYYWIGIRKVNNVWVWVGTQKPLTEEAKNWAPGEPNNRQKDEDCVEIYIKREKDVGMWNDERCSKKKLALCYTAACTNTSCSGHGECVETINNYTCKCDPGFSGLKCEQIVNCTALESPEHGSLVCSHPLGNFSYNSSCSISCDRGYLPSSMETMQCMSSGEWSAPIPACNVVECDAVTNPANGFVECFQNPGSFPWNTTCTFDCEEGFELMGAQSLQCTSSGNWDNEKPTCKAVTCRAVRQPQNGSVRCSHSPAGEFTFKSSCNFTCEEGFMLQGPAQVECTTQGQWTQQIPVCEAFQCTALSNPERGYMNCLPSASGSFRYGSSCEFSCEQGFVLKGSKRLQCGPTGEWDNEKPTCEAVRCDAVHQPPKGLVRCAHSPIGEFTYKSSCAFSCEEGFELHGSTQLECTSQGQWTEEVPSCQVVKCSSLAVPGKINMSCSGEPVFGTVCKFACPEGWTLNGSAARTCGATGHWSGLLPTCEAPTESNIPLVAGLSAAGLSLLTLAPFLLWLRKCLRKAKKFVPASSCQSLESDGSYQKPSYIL
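Read-out basis: % PE-positive cells; Test system: HUVEC primary endothelial cells; Technique: immunofluorescence imaging; Dosing: single-point compound dose.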
C2C12 statin: suppression of simvastatin myotoxicity; C2C12 myotubes + simvastatin, ATP luminescence, 48 h; scaled: DMSO 0, geranylgeraniol control 100; rescue of ATP level, % at 7.49 µM; actives 0.78% (n = 330,000); AID 602340;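 active means mean ATP rescue above about 67%, or every replicate alone reaching that limit, limit read from the data, passing the limit was not always enough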;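 further: myotubes were challenged with 10 µM simvastatin during compound exposure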
DENV2 CPE rescue: protects cells from dengue virus 2 cytopathic effect. actives 1.7% (n = 350,000). CPE inhibition, % at 9.99 µM. AID 651640. DENV2-infected cells, cytopathic effect rescue, plate reader; in the data active means CPE inhibition above about 20%, passing the limit was not always enough; tested in BHK-21 cells;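 further: 0% = median of neutral control wells and 100% = median of positive control wells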
Starred values were filed as active, the others as inactive.

Screening CN(C)C(=O)c1ccc(-c2ccc3c(c2)[C@@H]2[C@@H](CCN2S(=O)(=O)c2cn(C)cn2)[C@@H](CO)N3)cc1 returned E-sel inducer 0, C2C12 statin -15 and DENV2 CPE rescue -2.
Screening COc1ccc(-c2cn(CC[C@H]3CC[C@@H](NC(=O)Cc4ccccn4)[C@H](CO)O3)nn2)cc1 returned E-sel inducer 1, C2C12 statin 1 and DENV2 CPE rescue -4.
Screening O=C(Cn1cnc2ccccc2c1=O)Nc1nc2ccccc2s1 returned DENV2 CPE rescue 0.
Screening C[C@@H]1CN([C@H](C)CO)C(=O)c2cc(NC(=O)CCC(F)(F)F)ccc2O[C@H]1CN(C)Cc1ccc(C(=O)Nc2ccccc2N)cc1 returned E-sel inducer -3 and DENV2 CPE rescue 20*.
CCCNC(=O)N1C[C@H](C)[C@@H](OC)CN(C)C(=O)c2ccc(NC(=O)C3CCC3)cc2OC[C@H]1C was read as E-sel inducer 0, C2C12 statin 10 and DENV2 CPE rescue 12.
Screening C[C@@H](NC(=O)[C@@H]1[C@@H](CO)[C@@H]2Cn3c(ccc(-c4ccccc4)c3=O)[C@H]1N2C)c1ccccc1 returned E-sel inducer 0, C2C12 statin -13 and DENV2 CPE rescue -1.
For COc1cc(C(CCN2CCOCC2)c2c(OC)cc(OC)c3c(C)cc(=O)oc23)cc(OC)c1OC (configuration not stated) the results were E-sel inducer 0 and C2C12 statin 5.
`Cc1cccc(C(=O)N2CCC(=O)N(C(COCc3ccc(Cl)cc3)Cc3ccccc3)CC2)c1` (configuration not stated) gave E-sel inducer 0, C2C12 statin 11 and DENV2 CPE rescue 1.
Screening O=C(NCC[C@H]1CC[C@@H](NC(=O)c2cnccn2)[C@H](CO)O1)Nc1ccc(F)cc1 returned E-sel inducer -1, C2C12 statin 11 and DENV2 CPE rescue 20.
For CC(=O)C[C@H](O)CC(=O)[C@H]1OC(=O)CCCCC/C=C/Cc2ccccc21 the results were E-sel inducer 0, C2C12 statin 9 and DENV2 CPE rescue -6.
CCCN(C)C[C@H]1OCCCC[C@@H](C)Oc2ccc(N(C)C)cc2C(=O)N([C@H](C)CO)C[C@H]1C was read as E-sel inducer 0, C2C12 statin -11 and DENV2 CPE rescue 1.
CC(C)CC#Cc1cnc2c(c1)C(=O)N([C@@H](C)CO)C[C@@H](C)[C@H](CN(C)Cc1ccccc1)O2 was read as E-sel inducer 0, C2C12 statin 32 and DENV2 CPE rescue 6.
`CCNC(=O)C[C@@H]1CC[C@H]2[C@H](COc3ccc(NC(=O)Cc4ccccc4)cc3C(=O)N2C)O1` gave E-sel inducer 0, C2C12 statin -19 and DENV2 CPE rescue 18.
For CO[C@H]1CC[C@H]2CCOc3c(C#N)cccc3C(=O)N(C)C[C@@H](OC)[C@H](C)C(=O)N(C)C[C@H]1O2 the results were E-sel inducer 0, C2C12 statin -7 and DENV2 CPE rescue 7.
Screening C[C@@H]1CN([C@H](C)CO)C(=O)c2cc(C#CCN(C)C)cnc2O[C@H]1CN(C)Cc1ccccn1 returned E-sel inducer 0, C2C12 statin 1 and DENV2 CPE rescue -3.
`O=C(C[C@H]1CC[C@H](NS(=O)(=O)c2ccc(F)cc2)[C@H](CO)O1)NCc1ccc(Cl)c(Cl)c1` gave E-sel inducer -2, C2C12 statin -17 and DENV2 CPE rescue -3.
For CCn1c2ccccc2c2cc(NC(=O)c3cccc(OC)c3OC)ccc21 the results were DENV2 CPE rescue 3.
COc1ccc(S(=O)(=O)Nc2ccc3c(c2)C(=O)N([C@@H](C)CO)C[C@H](C)[C@H](CN(C)C(=O)Nc2ccc(C(F)(F)F)cc2)OCCCC[C@H](C)O3)cc1 was read as E-sel inducer 0 and DENV2 CPE rescue 109*.
`O=C1C(=Cc2ccncc2)CCCc2ccccc21` gave C2C12 statin -2 and DENV2 CPE rescue -1.
CCCNC(=O)N1C[C@@H](C)[C@H](OC)CN(C)C(=O)c2ccc(NC(=O)C3CCC3)cc2OC[C@H]1C was read as E-sel inducer 0 and DENV2 CPE rescue 40*.
For C[C@@H]1CN([C@H](C)CO)S(=O)(=O)c2ccc(C3=CCCC3)cc2O[C@@H]1CN(C)C(=O)c1ccncc1 the results were E-sel inducer 0, C2C12 statin -54 and DENV2 CPE rescue -2.
`CCC(=O)Nc1ccc2c(c1)C(=O)N(C)C[C@H](OC)[C@H](C)CN(Cc1ccccc1OC)[C@@H](C)CO2` gave E-sel inducer 0, C2C12 statin -4 and DENV2 CPE rescue 22*.
C[C@H](CO)N1C[C@H](C)[C@H](CN(C)C(=O)Nc2ccc(F)cc2)Oc2c(NC(=O)Nc3cccc4ccccc34)cccc2C1=O was read as E-sel inducer 0, C2C12 statin -49 and DENV2 CPE rescue 42*.
`O=C(C[C@@H]1CC[C@H]2NC[C@H](O)COC[C@@H]2O1)NCc1ccc(Oc2ccccc2)cc1` gave E-sel inducer 0, C2C12 statin 17 and DENV2 CPE rescue 0.
`COc1ccc2c3c([nH]c2c1)[C@@H](CO)N(C(=O)Nc1ccc(F)cc1)CC31CN(S(=O)(=O)c2cccc(C)c2)C1` gave E-sel inducer -1 and DENV2 CPE rescue 1.
Screening CN1C(=O)c2cc(NC(=O)c3ccno3)ccc2OC[C@H]2O[C@@H](CC(=O)NC3Cc4ccccc4C3)CC[C@@H]21 returned E-sel inducer 0, C2C12 statin 17 and DENV2 CPE rescue 53*.
C[C@@H]1CN([C@H](C)CO)C(=O)c2cc(NC(=O)CCC(F)(F)F)ccc2O[C@@H](C)CCCCO[C@H]1CN(C)Cc1ccc(Cl)c(Cl)c1 was read as E-sel inducer 0 and DENV2 CPE rescue 71*.
For CCCC(c1nnnn1C1CCCC1)N1CCN(c2ccccc2F)CC1 (configuration not stated) the results were C2C12 statin 12.
`Cc1ccc(S(=O)(=O)N(C)C[C@H]2Oc3c(NS(=O)(=O)c4ccccc4)cccc3C(=O)N([C@H](C)CO)C[C@@H]2C)cc1` gave E-sel inducer -1 and DENV2 CPE rescue 2.
For CC1CCCN(C(=O)c2sc3cc([N+](=O)[O-])ccc3c2Cl)C1 (configuration not stated) the results were C2C12 statin 66*.
`O=C(CCN1C(=O)/C(=C/c2ccccc2)SC1=S)Nc1ccccn1` gave C2C12 statin 93* and DENV2 CPE rescue 1.
Cc1ccccc1S(=O)(=O)N[C@@H]1CC[C@H](CCn2cc(-c3ccccc3)nn2)O[C@@H]1CO was read as E-sel inducer 0, C2C12 statin 6 and DENV2 CPE rescue 21*.
Screening COc1ccc(CN(C)C[C@H]2Oc3ccc(NC(=O)C4CC4)cc3CC(=O)N([C@H](C)CO)C[C@@H]2C)cc1 returned E-sel inducer 1 and DENV2 CPE rescue 79*.
For CCS(=O)(=O)Nc1ccc2c(c1)C(=O)N(C)C[C@H](OC)[C@H](C)CN(C(=O)COC)[C@@H](C)CO2 the results were E-sel inducer 0, C2C12 statin -1 and DENV2 CPE rescue -7.
C[C@H](CO)N1C[C@H](C)[C@H](CN(C)S(C)(=O)=O)OCCCC[C@H](C)Oc2ccc(NS(=O)(=O)c3ccc(Cl)cc3)cc2C1=O was read as E-sel inducer 0, C2C12 statin -13 and DENV2 CPE rescue -5.
Screening C[C@@H]1CN([C@@H](C)CO)C(=O)Cc2cc(NC(=O)Nc3ccc(F)cc3)ccc2O[C@H]1CN(C)Cc1ccc(-c2ccccc2)cc1 returned E-sel inducer 0, C2C12 statin 20 and DENV2 CPE rescue 5.
`C[C@H](CO)N1C[C@H](C)[C@@H](CN(C)S(=O)(=O)c2ccc(F)cc2)Oc2ccc(NS(C)(=O)=O)cc2CC1=O` gave E-sel inducer 311*, C2C12 statin -26 and DENV2 CPE rescue 10.
